Data taken from ChEMBL document CHEMBL1155063 (Bioorg Med Chem, 2008).
Active and inactive are the calls of the source. The rule behind the calls is not given here.

Tests used:
[1] = system: HCT-15; test: Growth percent of human HCT15 cells at 10 uM after 48 hrs by MTT assay; conditions: HCT-15, 48 h
[2] = system: DU-145; test: Cytotoxicity against human DU145 cells at 10 uM after 48 hrs by MTT assay; format: functional; conditions: DU-145, 48 h, values are per cent of control
In short: (§1)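 Single-dose screen on the NCI 60-cell-line panel, run to the Developmental Therapeutics Program protocol (one-dose mean graph). Each value is the growth percentage of treated cells against untreated control cells.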

[3] = target: T1, Telomerase reverse transcriptase (Homo sapiens, UniProt O14746); test: Effect on human TERT expressed in BJ1 cells at 10 uM after 24 hrs by SEAP assay relative to control; conditions: BJ
[4] = system: HCT-29; test: Growth percent of human HCT29 cells at 10 uM after 48 hrs by MTT assay; conditions: HCT-29, 48 h
[5] = target: T1, Telomerase reverse transcriptase; test: Effect on human TERT expressed in H1299 cells at 10 uM after 24 hrs by SEAP assay relative to control
[6] = target: T1, Telomerase reverse transcriptase; test: Inhibition of telomerase in human H1299 cells at 1 to 20 uM by TRAP assay; format: cell-based
In short: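 Modified TRAP assay using 2 µg total lysate from H1299 lung cancer cells as the telomerase source. Compounds were tested at 1, 5, 10 and 20 µM. Products were resolved on 10% polyacrylamide gels and stained with SYBR Green. A Taq-polymerase internal control was included, along with positive and negative controls.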

[7] = system: SK-OV-3; test: Cytotoxicity against human SKOV3 cells at 10 uM after 48 hrs by MTT assay; format: functional; conditions: SK-OV-3, 48 h
In short: as §1

[8] = system: LOX IMVI; test: Cytotoxicity against human LOXIMVI cells at 10 uM after 48 hrs by MTT assay; format: functional; conditions: values are per cent of control
In short: as §1

[9] = system: OVCAR-3; test: Cytotoxicity against human OVCAR-3 cells at 10 uM after 48 hrs by MTT assay; format: functional; conditions: OVCAR-3, 48 h
In short: as §1

[10] = system: OVCAR-4; test: Cytotoxicity against human OVCAR4 cells at 10 uM after 48 hrs by MTT assay; format: functional; conditions: OVCAR-4, 48 h
In short: as §1

[11] = system: NCI-H322M; test: Cytotoxicity against human NCI-H322M cells at 10 uM after 48 hrs by MTT assay; format: functional
In short: as §1

[12] = system: SF-268; test: Cytotoxicity against human SF268 cells at 10 uM after 48 hrs by MTT assay; format: functional; conditions: SF-268, 48 h, values are per cent of control
In short: as §1

[13] = system: CCRF-CEM; test: Cytotoxicity against human CCRF-CEM cells at 10 uM after 48 hrs by MTT assay; format: functional
In short: as §1

[14] = system: NCI-H522; test: Growth percent of human NCI-H522 cells at 10 uM after 48 hrs by MTT assay; conditions: NCI-H522, 48 h
[15] = system: SW-620; test: Cytotoxicity against human SW620 cells at 10 uM after 48 hrs by MTT assay; format: functional; conditions: SW-620, 48 h, values are per cent of control
In short: (§2)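 Single-dose screen in the NCI 60-cell-line panel, run according to the Developmental Therapeutics Program protocol (one-dose mean graph). The result is the growth percentage of treated cells relative to untreated control cells.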

[16] = system: MDA-MB-231; test: Cytotoxicity against human MDA-MB-231/ATCC cells at 10 uM after 48 hrs by MTT assay; format: functional; conditions: MDA-MB-231, 48 h
In short: as §1

[17] = system: U-251; test: Cytotoxicity against human U251 cells at 10 uM after 48 hrs by MTT assay; format: functional; conditions: U-251, 48 h, values are per cent of control
In short: as §2

[18] = target: T1, Telomerase reverse transcriptase; test: Effect on human TERT expressed in H1299 cells at 100 uM after 24 hrs by SEAP assay relative to control
[19] = system: HCT-116; test: Growth percent of human HCT116 cells at 10 uM after 48 hrs by MTT assay; conditions: HCT-116, 48 h
[20] = system: NCI/ADR-RES; test: Cytotoxicity against human NCI/ADR-RES cells at 10 uM after 48 hrs by MTT assay; format: functional
In short: as §1

[21] = system: PC-3; test: Cytotoxicity against human PC3 cells at 10 uM after 48 hrs by MTT assay; format: functional; conditions: PC-3, 48 h, values are per cent of control
In short: as §1

[22] = system: MOLT-4; test: Cytotoxicity against human MOLT4 cells at 10 uM after 48 hrs by MTT assay; format: functional; conditions: MOLT-4, 48 h
In short: as §1

[23] = Cytotoxicity against human TERT immortalized BJ1 cells at 1 uM after 48 hrs by MTT assay relative to control; format: cell-based, BJ
In short: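 hTERT-immortalized BJ1 fibroblasts were grown in DMEM with 10% FCS, 1 mM pyruvate and 4 mM […]. Cells (about 2 × 10^3 per well) were seeded and held 24 h at 37 °C. Compounds were freshly dissolved in DMSO, diluted into medium and left on the cells 48 h. MTT was added for 4 h, then SDS/DMF lysis buffer for 16 h. Absorbance was read at 550 nm and expressed relative to untreated cells (100%).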

[24] = system: OVCAR-5; test: Cytotoxicity against human OVCAR5 cells at 10 uM after 48 hrs by MTT assay; format: functional; conditions: OVCAR-5, 48 h
In short: as §1

[25] = target: T1, Telomerase reverse transcriptase; test: Effect on human TERT expressed in BJ1 cells at 100 uM after 24 hrs by SEAP assay relative to control; conditions: BJ
[26] = system: SR; test: Cytotoxicity against human SR cells at 10 uM after 48 hrs by MTT assay; format: functional
In short: as §2

[27] = system: SN12C; test: Cytotoxicity against human SN12C cells at 10 uM after 48 hrs by MTT assay; format: functional
In short: as §1

[28] = system: SK-MEL-28; test: Cytotoxicity against human SK-MEL-28 cells at 10 uM after 48 hrs by MTT assay; format: functional; conditions: SK-MEL-28, 48 h, values are per cent of control
In short: as §1

[29] = system: BT-549; test: Cytotoxicity against human BT549 cells at 10 uM after 48 hrs by MTT assay; format: functional; conditions: BT-549, 48 h
In short: as §1

[30] = system: SK-MEL-2; test: Cytotoxicity against human SK-MEL-2 cells at 10 uM after 48 hrs by MTT assay; format: functional; conditions: SK-MEL-2, 48 h, values are per cent of control
In short: as §1

[31] = Cytotoxicity against human CAK1-1 cells at 10 uM after 48 hrs by MTT assay; format: functional; conditions: CAK1-1, 48 h
In short: as §1

[32] = system: SF-295; test: Cytotoxicity against human SF295 cells at 10 uM after 48 hrs by MTT assay; format: functional; conditions: SF-295, 48 h, values are per cent of control
In short: as §1

[33] = system: HL-60; test: Cytotoxicity against human HL60 cells at 10 uM after 48 hrs by MTT assay; format: functional; conditions: HL-60, 48 h
In short: as §1

[34] = system: SNB-75; test: Cytotoxicity against human SNB75 cells at 10 uM after 48 hrs by MTT assay; format: functional; conditions: SNB-75, 48 h, values are per cent of control
In short: as §2

T1 sequence (O14746 whole entry): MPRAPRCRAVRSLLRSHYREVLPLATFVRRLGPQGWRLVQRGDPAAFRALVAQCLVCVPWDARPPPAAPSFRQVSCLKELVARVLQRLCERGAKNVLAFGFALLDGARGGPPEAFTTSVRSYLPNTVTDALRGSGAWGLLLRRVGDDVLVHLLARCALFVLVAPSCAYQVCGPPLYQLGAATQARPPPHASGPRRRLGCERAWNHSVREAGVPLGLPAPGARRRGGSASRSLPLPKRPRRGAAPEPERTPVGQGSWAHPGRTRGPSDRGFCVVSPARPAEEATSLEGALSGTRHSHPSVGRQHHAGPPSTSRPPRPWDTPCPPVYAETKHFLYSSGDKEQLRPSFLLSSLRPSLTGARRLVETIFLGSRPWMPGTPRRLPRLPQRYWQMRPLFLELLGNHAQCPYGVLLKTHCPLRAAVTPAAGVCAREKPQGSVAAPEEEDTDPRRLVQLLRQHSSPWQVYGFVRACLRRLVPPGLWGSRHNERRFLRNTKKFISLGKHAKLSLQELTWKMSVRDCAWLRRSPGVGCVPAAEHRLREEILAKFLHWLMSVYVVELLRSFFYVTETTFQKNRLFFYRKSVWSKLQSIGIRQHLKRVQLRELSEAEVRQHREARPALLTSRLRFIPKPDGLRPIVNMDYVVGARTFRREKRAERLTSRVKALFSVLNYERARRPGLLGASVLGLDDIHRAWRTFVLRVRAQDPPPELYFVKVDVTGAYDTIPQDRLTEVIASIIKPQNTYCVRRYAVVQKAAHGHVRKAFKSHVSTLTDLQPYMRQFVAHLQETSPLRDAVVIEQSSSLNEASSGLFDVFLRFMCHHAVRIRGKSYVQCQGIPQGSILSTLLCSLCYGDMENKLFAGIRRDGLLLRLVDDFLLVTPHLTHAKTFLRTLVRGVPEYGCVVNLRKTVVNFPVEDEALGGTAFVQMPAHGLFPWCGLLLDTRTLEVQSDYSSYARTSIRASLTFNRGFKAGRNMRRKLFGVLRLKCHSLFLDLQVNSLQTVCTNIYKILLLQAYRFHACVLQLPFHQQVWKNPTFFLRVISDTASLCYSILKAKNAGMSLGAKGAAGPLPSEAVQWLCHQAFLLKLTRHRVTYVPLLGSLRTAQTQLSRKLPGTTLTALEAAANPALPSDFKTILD

residual activity [3] [%] | residual activity [5] [%] | residual activity [18] [%] | Compound | growth percent at 10 µM [1] [%] | growth, % of control at 10 µM [2] [%] | growth percent at 10 µM [4] [%] | growth percent at 10 µM [7] [%] | growth, % of control at 10 µM [8] [%] | growth percent at 10 µM [9] [%] | growth percent at 10 µM [10] [%] | growth percent at 10 µM [11] [%] | growth, % of control at 10 µM [12] [%] | growth percent at 10 µM [13] [%] | growth percent at 10 µM [14] [%] | growth, % of control at 10 µM [15] [%] | growth percent at 10 µM [16] [%] | growth, % of control at 10 µM [17] [%] | growth percent at 10 µM [19] [%] | growth percent at 10 µM [20] [%] | growth, % of control at 10 µM [21] [%] | further results
49 | 35 | 26 | CCN(CC)CCC(=O)Nc1ccc2c(c1)C(=O)c1cc(NC(=O)CCN(CC)CC)ccc1C2=O | 17.4 | 10.2 | 3.3 | 44 | 3.39 | 10.4 | 24.9 | 44.8 | 35.2 | -6.02 | 28 | 16.9 | 31.3 | 21.6 | -32.5 | 59.5 | 13.6 | Activity [6]: Active; growth percent at 10 µM [22]: 5.42%; viability at 48 h, 1 µM [23]: 103%; growth percent at 10 µM [24]: 33.6%; residual activity [25]: 37%; growth percent at 10 µM [26]: -0.39%; growth percent at 10 µM [27]: 8.63%; growth, % of control at 10 µM [28]: 2.56%; growth percent at 10 µM [29]: 57%; growth, % of control at 10 µM [30]: -60.4%; growth percent at 10 µM [31]: 3.27%; growth, % of control at 10 µM [32]: -19.9%; growth percent at 10 µM [33]: 14%; growth, % of control at 10 µM [34]: 46.6%
117 | 87 | 74 | CC(=O)Nc1ccc2c(c1)C(=O)c1cc(NC(C)=O)ccc1C2=O | 93.9 | 117 | 107 | 101 | 99 | 111 | 104 | 97.5 | 114 | 99.8 | 93.6 | 103 | 104 | 95.1 | 102 | 114 | 103 | growth percent at 10 µM [22]: 97%; viability at 48 h, 1 µM [23]: 106%; growth percent at 10 µM [24]: 102%; residual activity [25]: 117%; growth percent at 10 µM [26]: 3.61%; growth percent at 10 µM [27]: 113%; growth, % of control at 10 µM [28]: 118%; growth percent at 10 µM [29]: 93.3%; growth, % of control at 10 µM [30]: 30.1%; growth percent at 10 µM [31]: 105%; growth, % of control at 10 µM [32]: 103%; growth percent at 10 µM [33]: 38.7%; growth, % of control at 10 µM [34]: 107%
